Assay outcomes (PubChem BioAssay)
SF1 activator: activators of human nuclear receptor SF-1; Q13285; CHO-K1 Gal4-SF-1 LBD luciferase reporter; % increase over DMSO SF-1-specific signal; activation, % at 10 µM; hit rate 1.9% among 65,000;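 active means activation above the mean activation of all tested compounds plus 3 SD, cut at about 50% in these data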
Target sequence (Q13285 whole entry, looked up, the tested form may be a part): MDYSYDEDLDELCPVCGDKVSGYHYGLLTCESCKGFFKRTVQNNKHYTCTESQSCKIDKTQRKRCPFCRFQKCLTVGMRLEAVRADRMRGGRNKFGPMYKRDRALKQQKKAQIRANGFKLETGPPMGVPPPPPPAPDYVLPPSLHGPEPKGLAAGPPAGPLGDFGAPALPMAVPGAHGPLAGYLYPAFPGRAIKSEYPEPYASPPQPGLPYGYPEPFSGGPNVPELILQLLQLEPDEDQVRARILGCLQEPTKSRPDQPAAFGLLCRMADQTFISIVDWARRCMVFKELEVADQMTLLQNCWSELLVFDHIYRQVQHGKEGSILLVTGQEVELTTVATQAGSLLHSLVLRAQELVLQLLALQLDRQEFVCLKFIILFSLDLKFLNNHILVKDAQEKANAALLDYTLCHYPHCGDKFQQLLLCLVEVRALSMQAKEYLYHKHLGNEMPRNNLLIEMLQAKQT
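Material: CHO-K1 cells with Gal4–hSF-1 LBD chimera plus Gal4-driven luciferase / Input: 4,000 CHO-K1 cells per well / Incubation: compound exposure 20 h at 37 °C / Signal: luminescence read 15 min after SteadyLite luciferase reagent, after room-temperature equilibration / Read-out: percent activation versus DMSO / Benchmarks: DMSO negative control and −SF1 background wells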
ROCK2 inh: ROCK2 (human) kinase inhibition; purified ROCK2, Kinase-Glo ATP depletion luminescence; AID 604; O75116; inhibition, % at 6 µM; hit rate 0.35% among 60,000;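 active means inhibition above the screen-wide mean inhibition plus 3 SD, cut at about 18% in these data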
PKA inh: blocks human protein kinase A activity. P17612. PKA Kemptide phosphorylation, Kinase-Glo ATP luminescence. inhibition, % at 6 µM. hit rate 0.1% among 65,000;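 active means inhibition above the screen-wide mean inhibition plus 3 SD, cut at about 21% in these data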
MT1-MMP txn act: activates MT1-MMP transcription | HT1080 MT1-MMP promoter luciferase reporter, luminescence, overnight; active compounds read high | hit rate 0.16% among 86,000 | AID 750 | activation factor at 10 µM;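 active means activation factor of at least 2 for MT1-MMP transcription at 10 µM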
RORa activator: RORA (human) activation; P35398; CHO-K1 Gal4-RORA LBD luciferase reporter, luminescence; percent increase over mock-subtracted basal signal; activation, % at 10 µM; hit rate 1.5% among 65,000; AID 560;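 active means activation above the mean of all tested compounds plus 3 SD, cut at about 49% in these data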
JNK3 inh: blocks human JNK3 kinase activity | P53779 | purified JNK3 kinase activity, HTS | inhibition, % at 8 µM | hit rate 0.61% among 60,000 | AID 746; in the data active means inhibition above about 17%
Hits are given with their value. Shown are actives, neighbours in structure and some others; about 2.5% of the full set was active somewhere.

Results for CCn1c(=N)n(CC(=O)C23CC4CC(CC(C4)C2)C3)c2ccccc21 ?
SF1 activator: inactive; ROCK2 inh: inactive; PKA inh: inactive; MT1-MMP txn act: inactive; RORa activator: inactive; JNK3 inh: inactive

What do the screens show for `O=C(c1ccc(-c2nnc(-c3ccccc3)o2)cc1)N1CCCCCC1`?
SF1 activator: inactive; ROCK2 inh: inactive; PKA inh: inactive; MT1-MMP txn act: inactive; RORa activator: 60; JNK3 inh: inactive

What do the screens show for `Cn1c(-n2c(CCN3C(=O)c4ccccc4C3=O)nc3ccccc3c2=O)nc2ccccc21`?
SF1 activator: inactive; ROCK2 inh: inactive; PKA inh: inactive; MT1-MMP txn act: inactive; RORa activator: 57; JNK3 inh: inactive

What do the screens show for `Cc1ccc2c(CC(=O)NCc3ccco3)coc2c1C`?
SF1 activator: inactive; ROCK2 inh: inactive; PKA inh: inactive; RORa activator: 52.2; JNK3 inh: inactive

Results for CCCn1c(SCC(=O)Nc2c(C)cccc2CC)nnc1C(C)C ?
SF1 activator: inactive; ROCK2 inh: inactive; PKA inh: inactive; MT1-MMP txn act: inactive; RORa activator: inactive; JNK3 inh: inactive

How did CN(C)CCNc1ncnc2c1cnn2-c1ccc(Cl)cc1 do in these assays?
SF1 activator: 73; ROCK2 inh: inactive; PKA inh: inactive; MT1-MMP txn act: inactive; RORa activator: inactive; JNK3 inh: inactive

How did C=CCON1C(=O)c2ccccc2C1=O do in these assays?
MT1-MMP txn act: inactive

What do the screens show for `CCn1cnc2cc(NCc3ccc(C)cc3)ccc21`?
SF1 activator: 50; ROCK2 inh: inactive; PKA inh: inactive; MT1-MMP txn act: inactive; RORa activator: inactive; JNK3 inh: inactive

Results for O=C(Nc1ccc2c(c1)oc1ccccc12)N1CCOCC1 ?
SF1 activator: 52; ROCK2 inh: inactive; PKA inh: inactive; MT1-MMP txn act: inactive; RORa activator: inactive; JNK3 inh: inactive

Results for O=C(Nc1nsc(-c2ccccc2)n1)c1cccs1 ?
SF1 activator: 77.0; ROCK2 inh: inactive; PKA inh: inactive; MT1-MMP txn act: inactive; RORa activator: inactive; JNK3 inh: inactive

How did Cc1cccc(NC(=O)c2cnc3sccn3c2=O)c1 do in these assays?
SF1 activator: inactive; ROCK2 inh: inactive; PKA inh: inactive; MT1-MMP txn act: inactive; RORa activator: inactive; JNK3 inh: inactive

Results for COc1cc(C2NC(=O)NC(C)=C2C(=O)OC2CCCC(C)C2)ccc1O (stereo not given) ?
SF1 activator: inactive; ROCK2 inh: inactive; PKA inh: inactive; MT1-MMP txn act: inactive; RORa activator: inactive; JNK3 inh: 36.5

What do the screens show for `O=C1COc2ccc(OCc3ccc(F)cc3)cc21`?
SF1 activator: inactive; ROCK2 inh: inactive; PKA inh: inactive; MT1-MMP txn act: inactive; RORa activator: 78.3; JNK3 inh: inactive

How did O=C(NCC1CCCO1)c1ccc(/C=N/O)nc1 (stereo not given) do in these assays?
SF1 activator: inactive; ROCK2 inh: inactive; PKA inh: inactive; MT1-MMP txn act: inactive; RORa activator: inactive; JNK3 inh: inactive

Results for COc1ccccc1NC(=O)C1=C(C)Nc2nc(CCCO)nn2C1c1ccc2c(c1)OCO2 (stereo not given) ?
SF1 activator: inactive; ROCK2 inh: inactive; PKA inh: inactive; MT1-MMP txn act: inactive; RORa activator: inactive; JNK3 inh: inactive

What do the screens show for `c1ccc(C2Nc3ccccc3-c3nc4ccccc4n32)cc1` (stereo not given)?
MT1-MMP txn act: inactive

How did C=CCn1cnc2c(NCc3ccccc3)ncnc21 do in these assays?
SF1 activator: 64.9; ROCK2 inh: inactive; PKA inh: inactive; MT1-MMP txn act: inactive; RORa activator: inactive; JNK3 inh: inactive

What do the screens show for `Cc1nn(C)cc1CNC(=O)c1cnn2c(C(F)F)cc(C3CC3)nc12`?
SF1 activator: inactive; ROCK2 inh: inactive; PKA inh: inactive; MT1-MMP txn act: inactive; RORa activator: inactive; JNK3 inh: 33.5

Results for OC1c2ccccc2-c2nc3ccccc3cc21 (stereo not given) ?
MT1-MMP txn act: inactive

How did NC(=O)C1CCN(C(=O)Nc2ccccc2)CC1 do in these assays?
SF1 activator: inactive; ROCK2 inh: inactive; PKA inh: inactive; MT1-MMP txn act: inactive; RORa activator: inactive; JNK3 inh: inactive

Results for Cc1[nH]nc2c1C(c1ccc(-c3ccccc3C#N)o1)C(C#N)=C(N)O2 (stereo not given) ?
SF1 activator: inactive; ROCK2 inh: 40; PKA inh: inactive; MT1-MMP txn act: inactive; RORa activator: inactive; JNK3 inh: inactive

Results for CN1c2cccc3cccc(c23)N(C)C1(C)C ?
SF1 activator: inactive; ROCK2 inh: inactive; PKA inh: inactive; MT1-MMP txn act: inactive; RORa activator: inactive; JNK3 inh: inactive
